Measurements reported in ChEMBL document CHEMBL1147733, “Design, synthesis, and biological evaluation of phosphinopeptides against Trypanosoma cruzi targeting trypanothione biosynthesis” (J Med Chem, 2006).

Columns and labels:
Trypanosoma cruzi [1] = test: Inhibitory activity against Trypanosoma cruzi amastigotes; assay type: functional, organism-based; details: for IC50: Trypanosoma cruzi
How it was run: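 Gamma-irradiated L6E9 myoblasts in DMEM/20% fetal calf serum, 24 h at 37 °C, then infected with 4.17 × 10⁶ trypomastigotes/well for 2 h (7% CO2). After washing, medium with 1 µCi/mL [5,6-³H]uracil and drug in ethanol added; TCA-precipitable ³H measured at day 3. Host toxicity up to 50 µM by phase-contrast microscopy; values are means of three experiments.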

Trypanosoma cruzi [2] = test: Inhibitory activity against Trypanosoma cruzi Y epimastigotes; assay type: functional, organism-based
How it was run: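 Epimastigotes in sterile screw-cap tubes, drugs in absolute ethanol at 1, 5, 15 and 25 µg/mL, each in triplicate; ethanol-only control and medium blank. Growth read as absorbance at 600 nm against medium; percent inhibition = 100 − (ΔA_drug × 100)/ΔA_control, ΔA taken between start and end of culture.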

Row | IC50 (Trypanosoma cruzi [1]) | IC50 (Trypanosoma cruzi [2]) | Structure (SMILES) | Inhibition (Trypanosoma cruzi [1])
1 | 9.8 µM | > 50 µM | CCCCP(=O)(O)CNC(=O)[C@H](CC(C)C)NC(=O)CCC(N)C(=O)O (some centres not stated) | 
2 | > 50 µM | > 50 µM | CCP(=O)(O)CNC(=O)[C@H](CC(C)C)NC(=O)CCC(N)C(=O)O (some centres not stated) | 
3 | > 50 µM | > 50 µM | CCCCCCP(=O)(O)CNC(=O)[C@H](CC(C)C)NC(=O)CCC(N)C(=O)O (some centres not stated) | 45%
4 | > 50 µM | > 50 µM | CCCCCCCP(=O)(O)CNC(=O)[C@H](CC(C)C)NC(=O)CCC(N)C(=O)O (some centres not stated) | 31%
5 | 14.2 µM | > 50 µM | CCCCCP(=O)(O)CNC(=O)[C@H](CC(C)C)NC(=O)CCC(N)C(=O)O (some centres not stated) | 
6 | > 50 µM | > 50 µM | CC(C)C[C@H](NC(=O)CCC(N)C(=O)O)C(=O)NCP(C)(=O)O (some centres not stated) | 
7 | > 50 µM | > 50 µM | CCCP(=O)(O)CNC(=O)[C@H](CC(C)C)NC(=O)CCC(N)C(=O)O (some centres not stated) | 

Row | Structure (SMILES) | IC50 (Trypanosoma cruzi [1]) | IC50 (Trypanosoma cruzi [2]) | Inhibition (Trypanosoma cruzi [1])
8 | N#CSCCOc1ccc(Oc2ccccc2)cc1 | 2 µM |  | 
